Compound activity from PubChem.
LEDGF integ inh = blockers of LEDGF/p75-dependent integrase strand transfer – biochemical, TR-FRET, high throughput, primary screen; TR-FRET IN-LEDGF/p75 DNA integration, Eu/Cy5; inhibition, % at 3.7 µM; 0.64% of 370,000 active; AID 743269, 2014;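 active = inhibition above the screen-wide mean plus 3 SD, cut at about 13% in these data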;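 also: signal is the Cy5 over europium emission ratio at 671 and 618 nm; 0% = plate median of compound wells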
UHRF1 MBD2 ctr = UHRF1 methylated DNA binding inhibitors, primary screen, counter-screen for MBD2 inhibitor project, biochemical, TR-FRET, human UHRF1, single concentration; 0.75% of 370,000 active; inhibition, % at 4.4 µM; E3 ubiquitin-protein ligase UHRF1 (Homo sapiens), Q96T88; UHRF1 binding to methylated oligo; in the data active = inhibition above about 21%;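 also: UHRF1 SRA domain binding a hemimethylated CpG hairpin DNA probe; 0% = median of test compound wells and 100% = reference inhibitor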
SIAE primary = human SIAE inhibitors, primary screen, biochemical, fluorescence polarization, FP-Rh probe, 1536-well HTS. AID 1053197, 2014. SIAE FP-Rh probe binding. inhibition, % at 9.66 µM. 0.69% of 370,000 active;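 active = inhibition above a cutoff: mean of compounds within the control limits plus 3 SD of those, cut at about 17% in these data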;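 also: 0% = plate median of compound wells and 100% = probe without SIAE protein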
PRMT1 inh = PRMT1 methyltransferase inhibitors, primary screen, biochemical, fluorescence polarization; recombinant PRMT1, activity-based probe fluorescence polarization; inhibition, % at 2.79 µM; Protein arginine N-methyltransferase 1 (Homo sapiens), Q99873; 1.3% of 370,000 active;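 active = inhibition above about 21% made by adding two undisclosed values, limit read from the data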
Target sequence (Q99873 whole entry, looked up): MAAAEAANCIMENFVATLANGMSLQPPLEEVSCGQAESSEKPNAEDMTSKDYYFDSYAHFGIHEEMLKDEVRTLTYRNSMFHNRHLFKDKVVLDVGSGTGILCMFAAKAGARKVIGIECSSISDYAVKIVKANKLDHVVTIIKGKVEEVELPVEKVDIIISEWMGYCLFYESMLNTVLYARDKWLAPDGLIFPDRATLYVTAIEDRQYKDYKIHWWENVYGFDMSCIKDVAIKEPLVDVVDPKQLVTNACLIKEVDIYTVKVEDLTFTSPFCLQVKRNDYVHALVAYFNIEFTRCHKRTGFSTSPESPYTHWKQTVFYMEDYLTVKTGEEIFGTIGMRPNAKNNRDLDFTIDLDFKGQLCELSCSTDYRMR
TDP2 absorb = human TDP2 enzyme inhibitors, primary screen, biochemical, epi absorbance, recombinant enzyme. 0.34% of 370,000 active. AID 720702, 2013. T5PNP hydrolysis, p-nitrophenol absorbance 415 nm. inhibition, % at 12.8 µM;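 active = inhibition above the mean of all tested compounds plus 3 SD, set per campaign, cut at about 25% in these data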;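 also: 0% = DMSO with enzyme and 100% = buffer with substrate but no TDP2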
Target sequence (O95551 whole entry, looked up): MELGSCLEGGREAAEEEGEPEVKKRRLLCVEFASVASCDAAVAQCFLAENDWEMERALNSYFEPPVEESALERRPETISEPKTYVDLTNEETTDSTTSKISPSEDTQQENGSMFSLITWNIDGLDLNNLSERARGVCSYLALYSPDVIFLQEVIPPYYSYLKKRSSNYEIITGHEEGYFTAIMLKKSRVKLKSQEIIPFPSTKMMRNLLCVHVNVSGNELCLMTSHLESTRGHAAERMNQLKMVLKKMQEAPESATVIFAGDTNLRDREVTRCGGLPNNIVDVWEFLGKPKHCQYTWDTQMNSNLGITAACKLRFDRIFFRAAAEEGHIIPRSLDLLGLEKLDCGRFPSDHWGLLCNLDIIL
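System – recombinant human TDP2 · Quantity – TDP2 enzyme at 120 nM final · Doses – single concentration, 12.8 µM nominal, with 1% DMSO · Incubation – 2 h at 37 °C · Measured by – epi absorbance of p-nitrophenol freed from T5PNP by hydrolysis · Read-out – % inhibition relative to enzyme-containing and enzyme-free wells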
MBD2 DNA inh = inhibitors of MBD2 binding to methylated DNA, primary screen, biochemical, TR-FRET, DNA-binding domain, human; 0.31% of 370,000 active; AID 686964, 2013; inhibition, % at 4.4 µM; MBD2 binding to methylated oligonucleotide; Methyl-CpG-binding domain protein 2 (Homo sapiens), Q9UBB5; in the data active = inhibition above about 13%
TDP2 inh conf = human TDP2 enzyme inhibitors, retest, confirmation, biochemical, epi absorbance, recombinant enzyme. inhibition, % at 12.8 µM. shares compounds with TDP2 absorb. 22% of 1,100 active. absorbance read-out; in the data active = inhibition above about 25%;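 also: 0% = vehicle with enzyme and 100% = no enzyme buffer only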
Numbers without * were called inactive; · = not tested or not shown. A selection: hits, their analogues and other compounds. The true share with any hit is near 3.3%.

SMILES | LEDGF integ inh | UHRF1 MBD2 ctr | SIAE primary | PRMT1 inh | TDP2 absorb | MBD2 DNA inh | TDP2 inh conf
CC(=O)N(C)c1ccc(NC(=O)Cc2cccs2)cc1 | 1.2 | -0.8 | -3.0 | 4.0 | 25.1* | -7.7 | 3.5
O=C(O)[C@@H]1CCCN1C(=O)CCc1c[nH]c2ccccc12 | -1.6 | 0.8 | 1.1 | -0.9 | 25.2* | 0.3 | -15.2
COc1ccccc1N1CCN(c2nc(N)c(C#N)c(CC#N)c2C#N)CC1 | 4.3 | 0.0 | -3.2 | 9.6 | -3.6 | -4.5 | ·
Cc1cc(C)cc(C(=O)OCCCN(C)C2CN(Cc3cn(Cc4ccccc4Cl)nn3)S(=O)(=O)C2)c1 (stereo not drawn) | -1.3 | 5.5 | 3.0 | 1.8 | 9.1 | -0.7 | ·
CN(C)CC(c1ccc(O)cc1)C1(O)CCCCC1 (stereo not drawn) | -1.2 | 2.1 | -3.1 | 2.2 | -6.6 | -3.9 | ·
CC(C)CN1C[C@@H]2CSCCS(=O)(=O)N2C1=O | -1.8 | -0.5 | 5.2 | 0.9 | 5.6 | 6.0 | ·
Cc1ccc(OCCNC(=O)c2ccc(NC(=O)CC3SC(N4CCCC4)=NC3=O)cc2)cc1 (stereo not drawn) | -4.5 | -0.5 | -6.1 | 2.7 | 40.2* | 0.1 | -1.4
COC(=O)C1=CC[C@@H](NC(=O)OC(C)(C)C)[C@H](O)[C@H]1O[Si](C)(C)C(C)(C)C | 1.2 | -4.1 | 7.0 | -0.3 | 0.0 | 2.2 | ·
Cc1ccc(C(=O)C2CCN(CC(=O)N(C)C3CCCCC3)CC2)cc1 | 0.3 | 3.0 | -6.7 | -1.1 | 8.2 | 5.3 | ·
NS(=O)(=O)c1ccc(NC(=O)COC(=O)c2ccc([N+](=O)[O-])s2)cc1 | 6.9 | 1.8 | -0.3 | -1.4 | 27.5* | -8.4 | 36.0*
Cc1ccc(Cl)cc1NS(=O)(=O)c1cn(C)nc1C | -2.1 | -2.5 | 9.6 | -0.3 | 25.0* | 1.0 | 10.6
COc1cccc(NC2=C(NCCO)C(=O)c3ccccc3C2=O)c1 | 6.6 | -12.5 | 1.6 | 1.0 | 54.7* | -17.9 | 11.7
O=C(COC(=O)c1ccc([N+](=O)[O-])s1)NCc1ccc(F)cc1 | 7.4 | 14.4 | 0.8 | 0.8 | 59.4* | 1.7 | 23.2
COc1cccc(Nc2c(Nc3cccc(OC)c3)c(=O)c2=O)c1 | -1.3 | -0.7 | 14.4 | -3.3 | 15.3 | -1.0 | ·
O=C(NN1C(=O)/C(=C/C=C/c2ccccc2)SC1=S)c1ccncc1 | 0.6 | -11.6 | 0.1 | 6.0 | -13.1 | -4.7 | ·
COC(=O)c1cc(-c2ccccc2OC)c(=O)n2c1CCC2 | -0.8 | -2.6 | -2.8 | 1.6 | 7.4 | -5.1 | ·
COc1cccc(N2CC(C(=O)Nc3nnc(SCCC4OCCO4)s3)CC2=O)c1 (stereo not drawn) | -2.7 | -5.1 | 1.1 | 1.6 | 28.7* | -7.6 | 2.5
O=C(Nc1nnc(SCCC2OCCO2)s1)C1CC(=O)N(c2ccccc2)C1 (stereo not drawn) | -4.2 | 1.2 | 6.2 | 4.6 | -12.5 | 0.2 | ·
O=C(Nc1cccc2nsnc12)c1ccc(-c2ccc(Br)cc2)o1 | 10.5 | -1.9 | 4.5 | 15.3 | 24.6* | -8.4 | 4.7
CCOC(=O)c1c(-c2ccc(C)o2)csc1NC(=O)CSc1nncs1 | -0.8 | -1.9 | -4.2 | 4.1 | 0.2 | -0.5 | ·
Cc1ccccc1-c1nnc2n1N=C(c1ccc(O)c(O)c1)CS2 | -3.6 | 5.2 | 14.3 | 13.8 | -1.6 | -1.5 | ·
CCNC(=O)C[C@H]1CC[C@H]2[C@@H](COc3ccc(NC(=O)c4ccc5c(c4)OCO5)cc3C(=O)N2C)O1 | 3.7 | 9.4 | 1.4 | 7.6 | 3.1 | 9.7 | ·
O=C(NCCCN1CCOCC1)c1ccc2c(c1)N(Cc1ccc(Cl)cc1)C(=O)c1ccccc1S2=O (stereo not drawn) | 0.0 | -2.4 | -2.0 | -1.8 | 52.7* | -2.2 | 0.1
O=C(NC1(O)C(=O)c2ccccc2C1=O)c1ccccc1 | 10.2 | -1.2 | 3.0 | 2.8 | 53.9* | -6.9 | 83.9*
Nc1nc(COC(=O)C2CC(=O)N(Cc3ccccc3)C2)nc(Nc2ccccc2)n1 (stereo not drawn) | 2.6 | 2.7 | 2.8 | -1.1 | -11.8 | -6.5 | ·
SMILES | LEDGF integ inh | UHRF1 MBD2 ctr | SIAE primary | PRMT1 inh | TDP2 absorb | MBD2 DNA inh | TDP2 inh conf
COc1ccc(-c2cc3nc(-c4ccccc4)cc(N4CCN(C(C)=O)CC4)n3n2)cc1 | 1.6 | 3.9 | -22.8 | -3.1 | -4.6 | 2.1 | ·
Cc1cc(=O)n(-c2ccccc2Cl)[nH]1 | 1.5 | 2.3 | 2.4 | 1.7 | 59.0* | -6.1 | 9.9
C=CCCC(=O)N1CCC(C(=O)NC2CCCc3ccccc32)CC1 (stereo not drawn) | 1.6 | 2.1 | -1.6 | -0.2 | 3.2 | -2.9 | ·
O=C(NCC1CCN(C(=O)C(=O)c2cccs2)CC1)c1ccc2c(c1)OCO2 | -1.6 | 7.6 | -0.5 | -1.8 | 3.8 | 0.3 | ·
O=C(C1CCCN(S(=O)(=O)c2ccccc2F)C1)N1CCN(Cc2ccccc2)CC1 (stereo not drawn) | 0.8 | 1.0 | -0.9 | -1.2 | 5.7 | 1.5 | ·
CN(C)CCOC(=O)c1ccc2[nH]c3c(c2c1)CSCC3 | 2.7 | -1.5 | 0.5 | 5.3 | 24.8* | -1.1 | -2.8
Nc1ccc2c(c1)C(=O)C(=O)c1ccccc1-2 | -18.9 | -14.6 | 4.6 | 6.8 | 97.6* | 4.6 | 87.0*
O=C(NCCc1c[nH]c2ccccc12)OCc1cn(Cc2ccc(F)c(F)c2)nn1 | -1.5 | -2.6 | 4.4 | -0.2 | 1.0 | 1.9 | ·
COC(=O)C1=C(C)N(C)C(=NCc2ccccc2C(F)(F)F)NC1c1cccc(F)c1 (stereo not drawn) | 1.5 | -1.4 | -5.9 | -2.2 | -0.9 | 1.3 | ·
CC(C)CC(=O)N1CCN(Cc2ccc(Cl)cc2)CC1 | 1.4 | -1.7 | -2.0 | -2.3 | 26.2* | -2.3 | 1.2
CC(C)CC(=O)N1CCN(Cc2ccc(C(F)(F)F)cc2)CC1 | -1.4 | -0.1 | -0.9 | 0.1 | 30.3* | 2.5 | 11.5
COc1ccc(CN2CCN(Cc3ccco3)CC2)c(OC)c1 | 1.1 | 1.8 | 1.3 | 0.6 | 26.6* | 3.9 | 5.8
COc1cc(/C=C/C(=O)OCC(=O)Nc2cc(C)on2)ccc1OCC#N | 1.8 | -2.4 | -2.8 | -3.0 | 26.2* | -4.6 | -8.4
O=C(C1CCCN1S(=O)(=O)c1ccc([N+](=O)[O-])cc1)N1CCN(c2ccccc2)CC1 (stereo not drawn) | -4.5 | 0.6 | -2.4 | 3.1 | 5.3 | 6.4 | ·
